From ChEMBL document CHEMBL2150969, “Design, synthesis and biological evaluation of nuclear receptor-degradation inducers” (Bioorg Med Chem, 2011)
Blank lines part the entries; values can stand above or below the compound they belong to. Calls of active or inactive are those of the source. The calls are words filed in the database; no cut-off is given here.

Key:
[1] = target: Baculoviral IAP repeat-containing protein 2 (Homo sapiens) (UniProt Q13490); test: Induction of cIAP1-mediated AR degradation in human MCF7 cells at 30 uM after 24 hrs by Western blot analysis relative to control; assay type: cell-based
Outline: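 MCF-7 cells were grown in D-MEM with 10% FBS, penicillin/streptomycin and 10 nM DHT at 37 °C under 5% CO2. Cells (1×10^6) were treated, lysed in SDS buffer, and equal protein (by BCA) was run on 10-20% SDS-PAGE and transferred to PVDF. Blots were blocked in 5% skim milk/TBS-T, probed with mouse monoclonal anti-AR (1:200) and β-actin antibody, and read by ECL.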

[2] = target: Baculoviral IAP repeat-containing protein 2 (Homo sapiens) (UniProt Q13490); test: Induction of cIAP1-mediated ERalpha degradation in human MCF7 cells at 30 uM after 24 hrs by Western blot analysis; assay type: cell-based
Outline: (§1)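 MCF-7 cells were kept in D-MEM with 10% FBS and penicillin/streptomycin, with 2 nM E2 as physiological agonist, at 37 °C under 5% CO2. Cells (1×10^6) were treated, lysed in SDS buffer and protein was BCA-normalized. Lysates ran on 10-20% SDS-PAGE and PVDF, blocked with 5% skim milk, then probed with rabbit polyclonal anti-ERα (1:200) and β-actin. Detection used HRP secondaries and ECL.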

[3] = target: Baculoviral IAP repeat-containing protein 2 (Homo sapiens) (UniProt Q13490); test: Induction of FLAG-tagged cIAP1 expressed in human HT1080 cells assessed as RARalpha degradation at 30 uM after 24 hrs by Western blot analysis; assay type: cell-based; conditions: HT-1080
Outline: (§2)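 HT-1080 cells were grown in RPMI 1640 with 10% heat-inactivated FBS at 37 °C under 5% CO2. Cells (1×10^6) were treated, then lysed in SDS buffer and protein was equalized by BCA. Lysates ran on 10-20% SDS-PAGE and went to PVDF, blocked with 5% skim milk/TBS-T. Blots were probed with anti-CRABP-II or anti-RARα plus β-actin, HRP secondaries, and ECL detection.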

MCF7 = test: Induction of ERalpha degradation in human MCF7 cells at 30 uM after 24 hrs by Western blot analysis; assay type: functional, cell-based; outline: as §1
[4] = target: Baculoviral IAP repeat-containing protein 2 (Homo sapiens) (UniProt Q13490); test: Induction of cIAP1-mediated ERalpha degradation in human MCF7 cells at 1 to 30 uM after 24 hrs by Western blot analysis; assay type: cell-based; outline: as §1
HT-1080 [5] = test: Induction of RARalpha degradation in human HT1080 cells at 10 uM after 24 hrs by Western blot analysis; assay type: functional, cell-based; outline: as §2
[6] = target: Baculoviral IAP repeat-containing protein 2 (Homo sapiens) (UniProt Q13490); test: Induction of FLAG-tagged cIAP1 expressed in human HT1080 cells assessed as RARalpha degradation after 24 hrs by Western blot analysis; assay type: cell-based; conditions: HT-1080; outline: as §2
[7] = target: Baculoviral IAP repeat-containing protein 2 (Homo sapiens) (UniProt Q13490); test: Induction of FLAG-tagged cIAP1 expressed in human HT1080 cells assessed as RARalpha degradation at 10 uM after 6 hrs by Western blot analysis in presence of proteasome inhibitor MG132 added 30 mins prior to compound treatment; assay type: cell-based; conditions: HT-1080; outline: as §2
[8] = target: Baculoviral IAP repeat-containing protein 2 (Homo sapiens) (UniProt Q13490); test: Induction of FLAG-tagged cIAP1 expressed in human HT1080 cells assessed as RARalpha degradation at 10 uM after 6 hrs by Western blot analysis in presence of RAR antagonist LE540 added 30 mins prior to compound treatment; assay type: functional, cell-based; conditions: HT-1080; outline: as §2
[9] = target: Baculoviral IAP repeat-containing protein 2 (Homo sapiens) (UniProt Q13490); test: Induction of FLAG-tagged cIAP1 expressed in human HT1080 cells assessed as CRABP-2 degradation at 1 to 30 uM after 24 hrs by Western blot analysis; assay type: cell-based; conditions: HT-1080; outline: as §2
[10] = target: Baculoviral IAP repeat-containing protein 2 (Homo sapiens) (UniProt Q13490); test: Induction of FLAG-tagged cIAP1 expressed in human HT1080 cells assessed as RARalpha degradation at 10 uM after 24 hrs by Western blot analysis; assay type: cell-based; conditions: HT-1080; outline: as §2
HT-1080 [11] = test: Induction of CRABP-2 degradation in human HT1080 cells at 10 uM after 24 hrs by Western blot analysis; assay type: functional, cell-based; outline: as §2

Sequence of Baculoviral IAP repeat-containing protein 2 (Homo sapiens) (Q13490 whole entry): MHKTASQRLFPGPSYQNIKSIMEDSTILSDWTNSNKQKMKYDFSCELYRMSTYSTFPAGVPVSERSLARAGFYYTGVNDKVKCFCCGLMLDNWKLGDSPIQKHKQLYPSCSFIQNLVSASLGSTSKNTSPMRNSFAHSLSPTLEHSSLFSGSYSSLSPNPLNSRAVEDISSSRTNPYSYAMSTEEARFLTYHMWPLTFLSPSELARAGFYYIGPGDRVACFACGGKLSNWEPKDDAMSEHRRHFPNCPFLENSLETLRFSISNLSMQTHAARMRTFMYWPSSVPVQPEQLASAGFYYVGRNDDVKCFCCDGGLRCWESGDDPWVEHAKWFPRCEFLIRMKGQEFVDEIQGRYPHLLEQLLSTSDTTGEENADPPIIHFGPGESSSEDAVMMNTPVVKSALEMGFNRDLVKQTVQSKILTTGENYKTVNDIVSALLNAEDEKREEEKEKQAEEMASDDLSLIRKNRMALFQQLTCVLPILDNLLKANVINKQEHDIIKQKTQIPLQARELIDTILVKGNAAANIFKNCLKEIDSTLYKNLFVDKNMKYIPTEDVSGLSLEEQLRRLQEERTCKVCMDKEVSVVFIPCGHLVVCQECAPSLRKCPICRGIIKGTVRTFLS

Compound: CNC(=O)[C@H](CC(C)C)NC(=O)[C@@H](O)[C@H](N)Cc1ccccc1
Activity [1]: Active | Activity [2]: inactive | Activity [3]: inactive

Compound: C[C@]12CC[C@@H]3c4ccc(O)cc4CC[C@H]3[C@@H]1CCC2=O
Activity (MCF7): inactive

Compound: CC(C)C[C@H](NC(=O)[C@@H](O)[C@H](N)Cc1ccccc1)C(=O)NCCOCCOCCOCC(=O)O[C@H]1CC[C@H]2[C@@H]3CC[C@H]4CC(=O)CC[C@]4(C)[C@H]3CC[C@]12C
Activity [1]: Active

Compound: CC(C)C[C@H](NC(=O)CCCc1ccccc1)C(=O)NCCOCCOCCOCC(=O)NCCCOc1cc(/C=C/C(=O)c2cc(C(C)(C)C)cc(C(C)(C)C)c2)ccc1C(=O)O
Activity (HT-1080 [5]): inactive

Compound: CC1=C(/C=C/C(C)=C/C=C/C(C)=C/C(=O)O)C(C)(C)CC/C1=N\OCC(=O)NCCOCCOCCOC(=O)[C@H](CC(C)C)NC(=O)[C@@H](O)[C@H](N)Cc1ccccc1
Activity [10]: inactive | Activity (HT-1080 [11]): Active

Results, then the compound that gave them:

Activity [4]: inactive
Compound: CC(C)C[C@H](NC(=O)CCCc1ccccc1)C(=O)NCCOCCOCCNC(=O)CO/N=C1\CC[C@H]2[C@@H]3CCc4cc(O)ccc4[C@H]3CC[C@]12C

Activity [2]: Active
Compound: CC(C)C[C@H](NC(=O)[C@@H](O)[C@H](N)Cc1ccccc1)C(=O)NCCOCCOCCNC(=O)CO/N=C1\CC[C@H]2[C@@H]3CCc4cc(O)ccc4[C@H]3CC[C@]12C

Activity [6]: Dose-dependent effect | Activity [7]: inactive | Activity [8]: inactive | Activity [9]: inactive
Compound: CC(C)C[C@H](NC(=O)[C@@H](O)[C@H](N)Cc1ccccc1)C(=O)NCCOCCOCCOCC(=O)NCCCOc1cc(/C=C/C(=O)c2cc(C(C)(C)C)cc(C(C)(C)C)c2)ccc1C(=O)O
